Bioassay records (PubChem BioAssay)
RanGTP-Impb inh – inhibitors of RanGTP-importin-beta interaction, primary screen, biochemical, FRET, CFP-Ran, YFP-importin-beta, homogeneous; 1.1% of 300,000 active; inhibition, % (test concentration not listed); cell-free CFP-Ran/YFP-importin-beta FRET ratio;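 active = more than half of the replicate wells show a fall in the fluorescence ratio signal beyond about 16%, limit read from the data, passing the limit was not always enough; inconclusive = exactly half of the replicate wells pass the set limit; inactive = fewer than half of replicates pass the limit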;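 note: 0% = DMSO wells and 100% = Ran loaded with GDP instead of GTP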
Runt-CBFb FRET – Runt domain-CBFb interaction inhibition | AID 1496 | 0.46% of 220,000 active | inhibition, % at 20 µM | Q01196+Q13951 | Cerulean-Runt/Venus-CBFb FRET ratio 530/480, 1 h;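 active = inhibition over about 50% at 20 µM in the single-dose screen, limit read from the data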;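 note: 0% = DMSO wells and 100% = excess unlabeled CBFb competitor control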
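System: Cerulean-labeled Runt domain protein | Quantity: 100 nM of each labeled protein | Schedule: 1 h compound exposure, room temperature | Detection: Fluorescence energy transfer, 422 nm excitation, 530/480 nm emission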
Hck Nef HTS – inhibitors of human Hck kinase activated by Nef; AID 463187; P08631; 0.68% of 220,000 active; Recombinant Hck-YEEI plus Nef, Z-Lyte FRET kinase assay; inhibition, % at 20 µM;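 active = Hck-Nef kinase inhibition above about 50%, limit read from the data; inactive = inhibition below that limit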;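 note: 0% = DMSO with Hck plus Nef and 100% = Hck alone without Nef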
Runt-SMMHC FRET – Runt domain-CBFb-SMMHC interaction inhibition; Q01196+Q13951; Cerulean-Runt/Venus-CBFb-SMMHC FRET ratio 530/480, 1 h; inhibition, % at 20 µM; 0.74% of 220,000 active; AID 1434;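 active = mean inhibition across duplicate retests at 20 µM reaching about 50%, limit read from the data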;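 note: 0% = DMSO wells and 100% = wells with excess untagged CBFb-SMMHC; inhibitors lower the FRET ratio by blocking Runt binding to CBFb-SMMHC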
The depositor's hits bear a star; ? = inconclusive; . = not tested or not shown; ! = repeats disagree. Only some compounds are listed: those with a hit (about 1.9% of all), similar ones and a draw of the others.

SMILES | RanGTP-Impb inh | Runt-CBFb FRET | Hck Nef HTS | Runt-SMMHC FRET
CC1CCc2c(sc(Nc3nc4c(F)cccc4s3)c2C(N)=O)C1 (stereo unspecified) | 170* | 127* | 10 | 86*
CCOC(=O)c1cc2c(=O)n3ccccc3nc2n(CCCOC)c1=NC(=O)C(C)(C)C | 0 | 56* | 159* | -21
CCc1ccc(S(=O)(=O)N2CCN(c3ncccn3)CC2)cc1 | 6 | . | . | .
CSc1cccc(NC(=O)CCCNC(=O)c2ccc(Cl)cc2)c1 | -3 | . | . | .
COC(=O)C1C(=O)C2=C(CC1C)NC(C)=C(C(=O)OC(C)C)C2c1ccc(OC)c(O)c1 (stereo unspecified) | -2 | 0 | 6 | 4
CCOc1ccc(S(=O)(=O)N(CC(=O)N2CCC(C(N)=O)CC2)c2ccc(F)cc2)cc1 | 27* | . | . | .
CN1C(=O)/C(=C2/C=Cc3ccccc3N2CCCS(=O)(=O)O)SC1=S | -6 | -2 | 6 | -2
CC1(c2ccc(OC(F)F)cc2)NC(=O)N(CC(=O)Nc2cccc(S(N)(=O)=O)c2)C1=O (stereo unspecified) | 2 | 2 | 13 | 3
CN1CCN(C2=CC3=CC(=C(C#N)C#N)CCC3CC2)CC1 (stereo unspecified) | . | -27 | 0 | 88*
COC(=O)c1sccc1S(=O)(=O)NCc1ccc(S(N)(=O)=O)cc1 | 4 | . | . | .
O=c1cc(N2CCCC2)[nH]c(=O)n1-c1ccc(Cl)cc1 | 59* | -88 | 4 | 1
CN(C)c1ncc(S(=O)(=O)c2ccccc2)c(N)n1 | 0 | 1 | 1 | -10
O=C(O)c1sccc1Oc1ccc(NS(=O)(=O)c2cccc(F)c2)cc1 | 4 | . | . | .
Cc1cc(=O)oc2cc(OC(=O)CCN3C(=O)c4ccccc4C3=O)ccc12 | 4 | 15 | 18 | 35
Oc1c(CN2CCN(c3ccccn3)CC2)cc(Cl)c2cccnc12 | 24* | -2 | -2 | -14
CCC(C)n1c(=N)c(C#N)cc2c(=O)n3cccc(C)c3nc21 (stereo unspecified) | 0 | 104* | 40 | 91*
Cc1cc(C)c2cc(C#N)c(NCCNC(=S)NCCCN3CCOCC3)nc2c1 | 5 | 23 | 29 | 43
CN1Cc2c(N3CCOCC3)nc(SCc3ccccc3)c(C#N)c2CC1(C)C | 27* | 47 | 2 | 62*
CN1CCCC1CCNc1ccc2sc3ccccc3c(=O)c2c1 (stereo unspecified) | -193 | . | . | .
COCCNC(=S)NCCCNc1nc2cc3c(cc2cc1C#N)OCO3 | 87* | 15 | 70* | 48
Cc1ccc(/C(O)=C2/C(=O)C(=O)N(c3ccccn3)C2c2cccc([N+](=O)[O-])c2)cc1 (stereo unspecified) | -2 | . | . | .
N#CCCN(C(=O)Nc1ccccc1)c1ccccc1 | 1 | 1 | 1 | -1
CCN1CCc2c(sc(NC(=O)Cc3ccccc3)c2C(N)=O)C1 | 155* | . | . | .
Nc1cccc2c1C(=O)N(C(=O)/C=C/c1ccc(F)cc1)C2=O | 5 | -58 | 11 | 86*
FC(F)(F)c1nnc2c(Sc3ccccn3)nc3ccccc3n12 | 8 | 16 | 0 | 51*
SMILES | RanGTP-Impb inh | Runt-CBFb FRET | Hck Nef HTS | Runt-SMMHC FRET
CSc1nc(-c2ccccc2)nc(N2CCN(C)CC2)c1C(C)=O | 70* | -3 | 0 | 7
O=c1c(Cc2ccccc2)c(O)ccn1Cc1ccco1 | -1 | 2 | 10 | 1
CCCCn1c(-c2ccc(Cl)cc2)nc2c(=O)n(C)c(=O)[nH]c21 | . | 25 | 1 | 50*
COc1ccc(/C=C(/C#N)C(=O)Nc2cccnc2)cc1OC | -1 | 0 | 9 | 1
CCOC(=O)c1c(C)[nH]c(C(=O)CN2CC(C)OC(C)C2)c1C (stereo unspecified) | 29* | -4 | -1 | -1
Cc1ccc2cc(S(=O)(=O)NCCC(=O)O)ccc2c1 | ? | 4 | 1 | 3
Cc1ccc(-c2nc(-c3nccc4ccccc34)oc2-c2ccccc2)cc1 | 1 | 7 | 33 | 72*
CC(C)N1CCc2c(sc(NC(=O)CCS(=O)(=O)c3ccccc3)c2C(N)=O)C1 | 153* | . | . | .
Nc1c(C(=O)NCc2ccco2)c2nc3ccccc3nc2n1CCc1ccc(F)cc1 | 58* | 3 | 36 | 21
